Hck Nef HTS = blocks Nef-activated human Hck kinase; Recombinant Hck-YEEI plus Nef, Z-Lyte FRET kinase assay; inhibition, % at 20 µM; hit rate 0.68% among 220,000; AID 463187;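 active means Hck-Nef kinase inhibition above about 50%, limit read from the data; inactive means inhibition below that limit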
Runt-SMMHC FRET = inhibitors of human RUNX1 Runt domain binding to CBFb-SMMHC. Cerulean-Runt/Venus-CBFb-SMMHC FRET ratio 530/480, 1 h. inhibition, % at 20 µM. hit rate 0.74% among 220,000. AID 1434;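 active means mean inhibition across duplicate retests at 20 µM reaching about 50%, limit read from the data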;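 further: inhibitors lower the FRET ratio by blocking Runt binding to CBFb-SMMHC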
Target sequence (Q01196 whole entry, looked up, the tested form may be a part): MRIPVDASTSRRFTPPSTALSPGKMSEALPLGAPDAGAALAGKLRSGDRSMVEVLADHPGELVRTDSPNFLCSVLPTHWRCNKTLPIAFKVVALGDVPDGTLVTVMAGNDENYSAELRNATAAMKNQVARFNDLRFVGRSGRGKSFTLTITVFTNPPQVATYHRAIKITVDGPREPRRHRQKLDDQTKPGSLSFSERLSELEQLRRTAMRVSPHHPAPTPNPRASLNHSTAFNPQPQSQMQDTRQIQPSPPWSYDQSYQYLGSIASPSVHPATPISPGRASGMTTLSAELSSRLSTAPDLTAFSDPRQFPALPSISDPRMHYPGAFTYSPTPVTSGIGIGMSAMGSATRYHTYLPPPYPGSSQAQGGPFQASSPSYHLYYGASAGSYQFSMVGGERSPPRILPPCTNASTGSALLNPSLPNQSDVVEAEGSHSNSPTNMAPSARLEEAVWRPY
Target sequence (Q13951 whole entry, looked up, the tested form may be a part): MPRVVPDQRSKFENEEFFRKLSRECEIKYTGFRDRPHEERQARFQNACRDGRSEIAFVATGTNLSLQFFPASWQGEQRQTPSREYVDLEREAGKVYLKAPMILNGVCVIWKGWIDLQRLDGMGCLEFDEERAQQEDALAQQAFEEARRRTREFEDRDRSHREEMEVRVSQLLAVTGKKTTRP
RanGTP-Imp inh = disruptors of Ran-importin-beta complex formation – biochemical, FRET, CFP-Ran, YFP-importin-beta, homogeneous, primary screen; cell-free CFP-Ran/YFP-importin-beta FRET ratio; inhibition, % (test concentration not listed); hit rate 1.1% among 300,000;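 active means more than half of the replicate wells show a fall in the fluorescence ratio signal beyond about 16%, limit read from the data, passing the limit was not always enough; inconclusive means exactly half of the replicate wells pass the set limit; inactive means fewer than half of replicates pass the limit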
Runt-CBFb FRET = inhibitors of human RUNX1 Runt domain binding to CBFb; Q01196+Q13951; Cerulean-Runt/Venus-CBFb FRET ratio 530/480, 1 h; inhibition, % at 20 µM; hit rate 0.46% among 220,000; AID 1496;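 active means inhibition over about 50% at 20 µM in the single-dose screen, limit read from the data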
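Buffer or medium: Tris pH 7.5 buffer with BSA. Assay system: Cerulean-labeled Runt domain protein. Amount: each fluorescent fusion protein 100 nM. Read-out basis: loss of energy transfer signal. Incubation: 1 h compound exposure, room temperature. Probe or stimulus: Venus-CBFb binding partner, 100 nM. Detection: FRET, excitation 422 nm, emission at 530 and 480 nm.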
Large screens that a line does not name were inactive. Only some compounds are listed: those with a hit (about 1.7% of all), similar ones and a draw of the others.

Cc1cccn2c(=O)c(/C=C3\SC(=S)NC3=O)c(NCCCN3CCOCC3)nc12	RanGTP-Imp inh 35
CC1CN(S(=O)(=O)c2ccc(C(=O)Nc3sc4c(c3C(N)=O)CCN(C)C4)cc2)CC(C)O1 (centres undefined)	none (no result: RanGTP-Imp inh)
Brc1cccc(CN2CCN(c3ncccn3)CC2)c1	none (no result: Hck Nef HTS, Runt-SMMHC FRET, Runt-CBFb FRET)
Cc1nnc(NC(=O)c2c(-c3ccccc3)noc2C)s1	none
CCOC(=O)c1cc(C#N)c(SCC(=O)c2cc(C#N)c(SC)nc2C)nc1C	RanGTP-Imp inh 19.8 (no result: Hck Nef HTS)
Cc1ccc(-c2nc3sc(C(N)=O)c(N)c3c3c2CCCC3)cc1	none
CCOC(=O)c1c(N)n(C2CC(C)(C)NC(C)(C)C2)c2nc3ccccc3nc12	Runt-SMMHC FRET 94, RanGTP-Imp inh inconclusive
CC1CCCN(c2nc3ccccc3nc2C(C#N)C(=O)OC2CCCCC2)C1 (centres undefined)	none (no result: RanGTP-Imp inh)
CCCn1c(N)c(N(CCOC)C(=O)c2ccc(N(C)S(=O)(=O)c3ccc(C)cc3)cc2)c(=O)[nH]c1=O	none (no result: Hck Nef HTS, Runt-SMMHC FRET, Runt-CBFb FRET)
N#CC(C(=O)NCCc1ccccc1)c1nc2ccccc2nc1N1CCCCC1 (centres undefined)	RanGTP-Imp inh 37
O=C(NCc1ccco1)c1cnn2c(C(F)(F)F)cc(-c3cccs3)nc12	Runt-SMMHC FRET 52, RanGTP-Imp inh inconclusive
O=C(Nc1sc2c(c1C(=O)NC1CCCCC1)CCC2)c1ccco1	RanGTP-Imp inh 56
Oc1c(Cl)cc(Cl)cc1/C=N/NC(=S)NC1CC2C=CC1C2 (centres undefined)	Runt-SMMHC FRET 90
CC(C)NCC(=O)Nc1c2c(nc3ccccc13)CCC2	none
O=C(CN1C(=O)C2C3c4ccccc4C(c4ccccc43)C2C1=O)Nc1cccc(C(=O)O)c1 (centres undefined)	none
CC(C)OCCCn1c(=NC(=O)c2ccncc2)c(C#N)cc2c(=O)n3ccccc3nc21	Hck Nef HTS 109, RanGTP-Imp inh 57
COCCNc1nc(SC)nc2sc3c(c12)CCN(C)C3	none (no result: Hck Nef HTS, Runt-SMMHC FRET, Runt-CBFb FRET)
CCCCC1C(C#N)=C(C)NC2=C1C(=O)CC(C)(C)C2 (centres undefined)	Runt-SMMHC FRET 69
Cc1cc(C)c2c3c(sc2n1)C(c1cccc(F)c1)C(C#N)=C(N)O3 (centres undefined)	Runt-SMMHC FRET 62, RanGTP-Imp inh 91, Runt-CBFb FRET 90
Cc1noc(C)c1CSCC(=O)Nc1cc(S(=O)(=O)N2CCOCC2)ccc1OC(C)C	none (no result: Hck Nef HTS, Runt-SMMHC FRET, Runt-CBFb FRET)
COc1ccc(C2c3ccc(O)cc3Oc3ncn(Cc4ccco4)c(=N)c32)cc1 (centres undefined)	Runt-CBFb FRET 97
CCOc1nc(-c2ccc(OC)cc2)ccc1-c1noc(C)n1	RanGTP-Imp inh inconclusive
COc1ccc(C2=CC(c3ccco3)n3ncnc3N2)cc1 (centres undefined)	Runt-SMMHC FRET 87 (no result: RanGTP-Imp inh)
O=C(O)c1ccc(N/N=C/c2ccc(-c3ccc(Cl)cc3Cl)o2)cc1	Runt-SMMHC FRET 81, RanGTP-Imp inh 88, Runt-CBFb FRET 80
CCCn1nc(NC(=O)c2cccs2)c2cc3cc(C)ccc3nc21	Runt-SMMHC FRET 80, RanGTP-Imp inh 72
O=Cc1sc([O-])nc1-[n+]1ccc2ccccc2c1	RanGTP-Imp inh 28
CCCn1nc(NC(=O)COC)c2cc3cccc(C)c3nc21	RanGTP-Imp inh 38 (no result: Hck Nef HTS, Runt-SMMHC FRET, Runt-CBFb FRET)
Cc1ccc(N2CCN(S(=O)(=O)c3c(C)noc3C)CC2C)cc1 (centres undefined)	none (no result: Hck Nef HTS, Runt-SMMHC FRET, Runt-CBFb FRET)
C=CCn1c(NC(=O)c2ccc(Br)o2)c(S(=O)(=O)c2ccccc2)c2nc3ccccc3nc21	RanGTP-Imp inh 45
CCn1nc(NS(=O)(=O)c2ccc(NC(C)=O)cc2)c2cc3cc(C)ccc3nc21	none (no result: Hck Nef HTS, Runt-SMMHC FRET, Runt-CBFb FRET)
CCCCN=CC1=C(O)CC(c2ccccc2)CC1=O (centres undefined)	none
CCOCCCNC(=O)c1c(N)n(-c2ccc(S(N)(=O)=O)cc2)c2nc3ccccc3nc12	Runt-SMMHC FRET 58, RanGTP-Imp inh inconclusive
C=CCn1c2ccccc2c(=O)c2cc(C#CC3(O)CCCCC3)ccc21	RanGTP-Imp inh 161 (no result: Hck Nef HTS, Runt-SMMHC FRET, Runt-CBFb FRET)
COc1ccc(C2C=C(c3ccccc3)Nc3ncnn32)cc1 (centres undefined)	Runt-SMMHC FRET 63
NC(=O)CC(NC(=O)c1ccccc1)c1ccc(NC2CCCC2)c([N+](=O)[O-])c1 (centres undefined)	RanGTP-Imp inh inconclusive
CCOc1ccc(NC(=O)c2ccc(-n3cccn3)nc2)cc1	RanGTP-Imp inh inconclusive
CCCCC(=O)NCc1ccc(Cl)cc1	none
O=C(Nc1ccc(Cc2ccncc2)cc1)c1ccc([N+](=O)[O-])o1	none (no result: Hck Nef HTS, Runt-SMMHC FRET, Runt-CBFb FRET)
Cc1ccc(C)c(S(=O)(=O)N2CCN(C(=O)Cn3c(=O)cnc4ccccc43)CC2)c1	none (no result: Hck Nef HTS, Runt-SMMHC FRET, Runt-CBFb FRET)
CCn1nc(NC(=O)CC(C)C)c2cc3ccc(C)cc3nc21	none (no result: Hck Nef HTS, Runt-SMMHC FRET, Runt-CBFb FRET)
c1coc(CNc2c3c(nc4ccccc24)CCC3)c1	RanGTP-Imp inh 79
